Source: ChEMBL document CHEMBL1140013, “The 1,4-naphthoquinone scaffold in the design of cysteine protease inhibitors” (Bioorg Med Chem, 2007)
The source made the active and inactive calls. No cut-off for these calls is given here.

What was measured:
[1] = biological target: Pancreatic elastase (Sus scrofa) (UniProt P08419+P00772); test: Inhibition of pig pancreatic elastase; format: protein assay
In short: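 Porcine pancreatic elastase (50 µM stock) was incubated with inhibitor (DMSO stock) in 0.1 M Hepes pH 7.2 for up to 2 h. Timed aliquots were assayed on Suc-Ala-Ala-Ala-4-nitroanilide, following absorbance at 390 nm for 50 s.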

Cathepsin B (Bos taurus) = Cathepsin B (Bos taurus) (UniProt P07688); test: Inhibition of bovine spleen cathepsin B
In short: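 Cathepsin B (10 U/mL) was activated 15 min at 25 °C in 20 mM sodium acetate pH 5.0 with 1.0 mM EDTA and 30 mM DTT. It was then pre-incubated with inhibitor (DMSO stock) in acetate/EDTA buffer (Kitz–Wilson method). Aliquots were assayed on Z-S-Lys-ONp with 2.0 mM DTT, following p-nitrophenol at 326 nm for 3 min at 25 °C. k_obs came from ln(v/v0) versus time, using 4–6 inhibitor concentrations.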

Papain (Carica papaya) [2] = biological target: T1, Papain (Carica papaya) (UniProt P00784); test: Inhibition of papain at 65 uM after 30 mins
T1 sequence (whole entry): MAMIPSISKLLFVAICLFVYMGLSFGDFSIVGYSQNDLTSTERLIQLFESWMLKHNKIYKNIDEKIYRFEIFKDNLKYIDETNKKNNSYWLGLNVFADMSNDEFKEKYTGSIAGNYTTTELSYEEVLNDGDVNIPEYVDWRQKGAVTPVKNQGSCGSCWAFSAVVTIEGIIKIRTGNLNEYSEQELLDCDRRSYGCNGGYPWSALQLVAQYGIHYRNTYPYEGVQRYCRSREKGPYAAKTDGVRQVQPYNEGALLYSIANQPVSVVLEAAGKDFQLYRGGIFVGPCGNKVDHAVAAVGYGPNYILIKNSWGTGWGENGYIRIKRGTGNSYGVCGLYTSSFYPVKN
In short: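 Papain activated 30 min at 25 °C in 50 mM potassium phosphate pH 7.0 with 2.5 mM EDTA and 2.0 mM DTT. Inhibitor in DMSO added to the enzyme in EDTA-only buffer, with control incubations run in parallel. Aliquots went into BAPA substrate in buffer with EDTA and DTT. p-Nitroaniline release read at 410 nm for 4 min at 25 °C.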

Papain (Carica papaya) [3] = biological target: T1, Papain (Carica papaya); test: Inhibition of papain at 1.3 mM after 20 mins
In short: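 Papain was pre-incubated with inhibitor at 1.3 mM for 20 min. Residual activity on BAPA was read at 410 nm and reported as % inhibition.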

## CC1=CC(=O)c2ccccc2C1=O
[1]
  Activity: inactive

## CNC1=CC(=O)c2ccccc2C1=O
[1]
  Activity: inactive

## CCOC(=O)[C@H](Cc1ccccc1)NC1=C(Cl)C(=O)c2ccccc2C1=O
[1]
  Activity: inactive

## O=C1C(Cl)=C(N2CCOCC2)C(=O)c2ccccc21
[1]
  Activity: inactive

## CCOC(=O)CNC1=C(Cl)C(=O)c2ccccc2C1=O
[1]
  Activity: inactive

## CCOC(=O)[C@H](Cc1ccccc1)NC1=CC(=O)c2ccccc2C1=O
[1]
  Activity: inactive

## CCOC(=O)CNC1=C(Br)C(=O)c2ccccc2C1=O
Cathepsin B (Bos taurus)
  Kinact: 55.9 µM
[1]
  Activity: inactive

## CCOC(=O)CNC1=CC(=O)c2ccccc2C1=O
Cathepsin B (Bos taurus)
  Kinact: 14 µM
[1]
  Activity: inactive

## CCOC1=CC(=O)c2ccccc2C1=O
Cathepsin B (Bos taurus)
  Kinact: 797 µM
[1]
  Activity: inactive

## O=C1C=C(Br)C(=O)c2ccccc21
[1]
  Activity: inactive

## CC1=CC(=O)c2c(C)ccc(C)c2C1=O
[1]
  Activity: inactive

## CC(C)CCNC(=O)[C@H](CC(C)C)NC1=CC(=O)c2ccccc2C1=O
[1]
  Activity: inactive

## CCOC(=O)[C@H](Cc1ccccc1)NC1=C(Br)C(=O)c2ccccc2C1=O
[1]
  Activity: inactive

## O=C1C=CC(=O)c2ccccc21
[1]
  Activity: inactive
Papain (Carica papaya) [2]
  inhibition: 49.5%

## O=C1C=C(O)C(=O)c2ccccc21
[1]
  Activity: inactive
Papain (Carica papaya) [3]
  inhibition: 82%

## O=C1C=CC(=O)c2c(O)cccc21
[1]
  Activity: inactive
Papain (Carica papaya) [2]
  inhibition: 60.4%

## O=C1C(Cl)=C(Cl)C(=O)c2ccccc21
[1]
  Activity: inactive

## CNC1=C(Br)C(=O)c2ccccc2C1=O
[1]
  Activity: inactive

## CC(=O)Oc1cccc2c1C(=O)C=CC2=O
[1]
  Activity: inactive
